Experimental findings from ChEMBL document CHEMBL2331506, “Design, synthesis, antiviral and cytostatic evaluation of novel isoxazolidine nucleotide analogues with a carbamoyl linker” (Bioorg Med Chem, 2013) are described below.

Activity calls are given as the source filed them. No rule for the calls is given here.

The assay has as its system Vaccinia virus. Briefly: Antiviral activity against Vaccinia virus Lederle infected in human HEL cells assessed as reduction of virus-induced cytopathogenicity at 250 uM. In kind it is functional, organism-based. The note with it: Orthopoxvirus vaccinia. In a few lines: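 Confluent cell monolayers were infected with 100 CCID50 of virus while exposed to varying compound concentrations. Cytopathicity was scored once it was complete in untreated infected controls. EC50 was taken as the concentration that reduced virus-induced cytopathogenicity by 50%.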
Background: Damage to the host cells serves as the signal in cytopathic effect assays.
Turning to `CCOP(=O)(OCC)[C@@H]1C[C@H](C(=O)Nc2cccc(Cl)c2)ON1C` (mixture of isomers), the inhibition entry was “inactive”.
As to `CCOP(=O)(OCC)[C@@H]1C[C@H](C(=O)Nc2ccccc2Cl)ON1C` (mixture of isomers), the inhibition result is “inactive”.
As for `CCOP(=O)(OCC)[C@@H]1C[C@H](C(=O)Nc2ccc(OC)c(OC)c2)ON1C` (mixture of isomers), the inhibition result is “inactive”.
In the case of `CCOP(=O)(OCC)[C@H]1C[C@H](C(=O)Nc2ccc(OC)c(OC)c2)ON1C` (mixture of isomers), the inhibition result was “inactive”.
Consider `CCOc1ccc(NC(=O)[C@H]2C[C@H](P(=O)(OCC)OCC)N(C)O2)cc1` (mixture of isomers), for which the inhibition entry was “inactive”.
As to `CCOP(=O)(OCC)[C@H]1C[C@H](C(=O)Nc2cc(OC)cc(OC)c2)ON1C` (mixture of isomers), the inhibition entry was “inactive”.
Take `CCOP(=O)(OCC)[C@@H]1C[C@H](C(=O)Nc2cc(OC)cc(OC)c2)ON1C` (mixture of isomers): the inhibition result was “inactive”.
With `CCOP(=O)(OCC)[C@H]1C[C@H](C(=O)Nc2cc(OC)c(OC)c(OC)c2)ON1C` (mixture of isomers), the inhibition entry was “inactive”.
In the case of `CCOP(=O)(OCC)[C@H]1C[C@H](C(=O)Nc2cc(OC)c(OC)cc2C#N)ON1C` (mixture of isomers), the inhibition result is “inactive”.
For `CCOP(=O)(OCC)[C@@H]1C[C@H](C(=O)Nc2cc(OC)c(OC)cc2C#N)ON1C` (mixture of isomers), the inhibition entry was “inactive”.
On to `CCOP(=O)(OCC)[C@H]1C[C@H](C(=O)Nc2cc(OC)c(OC)cc2C(C)=O)ON1C` (mixture of isomers), for which the inhibition entry was “inactive”.
As for `CCOP(=O)(OCC)[C@@H]1C[C@H](C(=O)Nc2cc(OC)c(OC)cc2C(C)=O)ON1C` (mixture of isomers), the inhibition result is “inactive”.
The value for `CCOP(=O)(OCC)[C@@H]1C[C@H](C(=O)Nc2ccc(F)cc2)ON1C` (mixture of isomers) was “inactive”.
The value for `CCOP(=O)(OCC)[C@H]1C[C@H](C(=O)Nc2ccc(F)cc2F)ON1C` (mixture of isomers) was “inactive”; that for `CCOP(=O)(OCC)[C@@H]1C[C@H](C(=O)Nc2ccc(F)cc2F)ON1C` (mixture of isomers) was “inactive”; that for `CCOP(=O)(OCC)[C@H]1C[C@H](C(=O)Nc2ccccc2Br)ON1C` (mixture of isomers) was “inactive”.
Regarding `CCOP(=O)(OCC)[C@@H]1C[C@H](C(=O)Nc2ccccc2Br)ON1C` (mixture of isomers), the inhibition entry was “inactive”.
On to `CCOP(=O)(OCC)[C@@H]1C[C@H](C(=O)Nc2cccc(Br)c2)ON1C` (mixture of isomers), for which the inhibition result is “inactive”.
On to `CCOP(=O)(OCC)[C@@H]1C[C@H](C(=O)Nc2ccc(Br)cc2)ON1C` (mixture of isomers), for which the inhibition result was “inactive”.
In the case of `CCOP(=O)(OCC)[C@H]1C[C@H](C(=O)Nc2cccc(Cl)c2)ON1C` (mixture of isomers), the inhibition entry is “inactive”.
With `CCOP(=O)(OCC)[C@H]1C[C@H](C(=O)Nc2cccc([N+](=O)[O-])c2)ON1C` (mixture of isomers) the entry was “inactive”; with `CCOP(=O)(OCC)[C@@H]1C[C@H](C(=O)Nc2cccc([N+](=O)[O-])c2)ON1C` (mixture of isomers), “inactive”; with `CCOP(=O)(OCC)[C@H]1C[C@H](C(=O)Nc2ccc([N+](=O)[O-])cc2)ON1C` (mixture of isomers), “inactive”.
With `CCOP(=O)(OCC)[C@@H]1C[C@H](C(=O)Nc2ccc(C#N)cc2)ON1C` (mixture of isomers) the entry was “inactive”.
With `CCOP(=O)(OCC)[C@H]1C[C@H](C(=O)Nc2ccccc2C(C)=O)ON1C` (mixture of isomers) the entry was “inactive”; with `CCOP(=O)(OCC)[C@@H]1C[C@H](C(=O)Nc2ccccc2C(C)=O)ON1C` (mixture of isomers), “inactive”; with `CCOP(=O)(OCC)[C@H]1C[C@H](C(=O)Nc2cccc(C(C)=O)c2)ON1C` (mixture of isomers), “inactive”.
`CCOP(=O)(OCC)[C@@H]1C[C@H](C(=O)Nc2cccc(C)c2)ON1C` (mixture of isomers): the inhibition entry is “inactive”.
As for `CCOP(=O)(OCC)[C@@H]1C[C@H](C(=O)Nc2ccc(C)cc2)ON1C` (mixture of isomers), the inhibition entry is “inactive”.
Turning to `CCOP(=O)(OCC)[C@@H]1C[C@H](C(=O)Nc2cccc(OC)c2)ON1C` (mixture of isomers), the inhibition result is “inactive”.
Regarding `CCOP(=O)(OCC)[C@H]1C[C@H](C(=O)Nc2ccccc2F)ON1C` (mixture of isomers), the inhibition entry is “inactive”.
Take `CCOP(=O)(OCC)[C@H]1C[C@H](C(=O)Nc2cccc(F)c2)ON1C` (mixture of isomers): the inhibition result was “inactive”.
Turning to `CCOP(=O)(OCC)[C@@H]1C[C@H](C(=O)Nc2cccc(F)c2)ON1C` (mixture of isomers), the inhibition result is “inactive”.
With `CCOP(=O)(OCC)[C@H]1C[C@H](C(=O)Nc2ccc(Br)cc2)ON1C` (mixture of isomers) the entry was “inactive”; with `CCOP(=O)(OCC)[C@@H]1C[C@H](C(=O)Nc2ccc(Cl)cc2)ON1C` (mixture of isomers), “inactive”; with `CCOP(=O)(OCC)[C@H]1C[C@H](C(=O)Nc2ccccc2[N+](=O)[O-])ON1C` (mixture of isomers), “inactive”.
As for `CCOP(=O)(OCC)[C@@H]1C[C@H](C(=O)Nc2ccccc2[N+](=O)[O-])ON1C` (mixture of isomers), the inhibition result is “inactive”.
For `CCOP(=O)(OCC)[C@H]1C[C@H](C(=O)Nc2ccc(C(C)=O)cc2)ON1C` (mixture of isomers), the inhibition result was “inactive”.
For the compound `CCOP(=O)(OCC)[C@@H]1C[C@@H](C(=O)Nc2ccccc2Cl)ON1C` (racemic), the inhibition result was “inactive”.
Take `CCOc1ccc(NC(=O)[C@H]2C[C@@H](P(=O)(OCC)OCC)N(C)O2)cc1` (racemic): the inhibition entry was “inactive”.
With `CCOP(=O)(OCC)[C@@H]1C[C@H](C(=O)Nc2cc(OC)c(OC)c(OC)c2)ON1C` (racemic), the inhibition result is “inactive”.
With `CCOP(=O)(OCC)[C@H]1C[C@H](C(=O)Nc2ccc(F)cc2)ON1C` (racemic) the entry was “inactive”.
`CCOP(=O)(OCC)[C@@H]1C[C@H](C(=O)Nc2ccc([N+](=O)[O-])cc2)ON1C` (racemic): the inhibition entry is “inactive”.
Turning to `CCOP(=O)(OCC)[C@H]1C[C@H](C(=O)Nc2cccc(C#N)c2)ON1C` (racemic), the inhibition entry is “inactive”.
With `CCOP(=O)(OCC)[C@@H]1C[C@H](C(=O)Nc2cccc(C#N)c2)ON1C` (racemic) the entry was “inactive”; with `CCOP(=O)(OCC)[C@H]1C[C@H](C(=O)Nc2ccc(C#N)cc2)ON1C` (racemic), “inactive”; with `CCOP(=O)(OCC)[C@@H]1C[C@H](C(=O)Nc2cccc(C(C)=O)c2)ON1C` (racemic), “inactive”.
With `CCOP(=O)(OCC)[C@H]1C[C@H](C(=O)Nc2cccc(C)c2)ON1C` (racemic) the entry was “inactive”; with `CCOP(=O)(OCC)[C@H]1C[C@H](C(=O)Nc2cccc(OC)c2)ON1C` (racemic), “inactive”; with `CCOP(=O)(OCC)[C@@H]1C[C@H](C(=O)Nc2ccccc2F)ON1C` (racemic), “inactive”.
For the compound `CCOP(=O)(OCC)[C@H]1C[C@H](C(=O)Nc2cccc(Br)c2)ON1C` (racemic), the inhibition entry was “inactive”.
The value for `CCOP(=O)(OCC)[C@@H]1C[C@H](C(=O)Nc2ccc(C(C)=O)cc2)ON1C` (racemic) was “inactive”.
For `CCOP(=O)(OCC)[C@H]1C[C@H](C(=O)Nc2ccc(C)cc2)ON1C` (relative stereo), the inhibition result was “inactive”.
Consider `CCOP(=O)(OCC)[C@H]1C[C@H](C(=O)Nc2ccc(Cl)cc2)ON1C` (relative stereo), for which the inhibition result was “inactive”.
